GPR7 antagonist – antagonists of human GPR7 (neuropeptides B/W receptor 1) | P48145 | GPR7-expressing cells, fluorescence antagonist assay | inhibition, % at 4.4 µM | hit rate 1.1% among 290,000 | AID 1861; in the data active = inhibition above about 16%, passing the limit was not always enough;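 note: cells stimulated with the agonist NPW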
TAAR1 agonist – human TAAR1 agonism; CHO RD-HGA16 TAAR1, Fluo-8 calcium fluorescence; vehicle wells 0%, saturating PEA agonist 100%; AID 624467; Q96RJ0; hit rate 0.99% among 360,000; activation, % at 3 µM;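 active = activation above the mean activation of all test compounds in the run plus 3 SD, cut at about 38% in these data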
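System: CHO-derived RD-HGA16 cells with stable Gα16 and human TAAR1 / Times: 17-24 h plating, Fluo-8 75 min 37 °C, 30 min RT / Technique: calcium-sensitive Fluo-8 signal, excitation 470-495, emission 515-575 nm / Measure: % activation relative to PEA EC100 response / Benchmarks: DMSO and PEA EC100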
TRPML3 ag – activates the human TRPML3 channel | Q8TDD5 | hit rate 0.29% among 220,000 | activation, % at 3 µM | HEK293 TRPML3-YFP, Fluo-8 calcium fluorescence; 100% = the carbachol control signal | AID 1448;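 active = activation above its plate's cutoff, the mean activation of the plate's test wells plus 3 SD, cut at about 12% in these data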
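Test system: TRPML3-YFP stable HEK293 cells. Doses: single point at 3 µM. Incubation: dye loading 1 h 37 °C then 30 min ambient, 125 s read. Signal: Fluo-8 calcium dye fluorescence, ex 470-495, em 515-575 nm. Measure: percent activation from peak-to-basal fluorescence ratio, scaled between DMSO and carbachol.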
zfTRPN1 agonist – zebrafish TRPN1 (NompC) channel agonism | HEK293 zebrafish TRPN1-YFP, Fluo-8 calcium fluorescence; 100% = response to 87 µM carbachol | activation, % at 3 µM | hit rate 0.18% among 220,000 | AID 1424;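 active = activation above its plate's cutoff, the mean activation of test wells on that plate plus 3 SD, cut at about 19% in these data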
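Material: zebrafish TRPN1-YFP in HEK293 cells; Doses: single test compound dose, 3 µM nominal, 0.3% DMSO; Timing: dye loading 1 h at 37 °C, then 30 min room temperature; Technique: intracellular calcium fluorescence with Fluo-8; Benchmarks: high carbachol 87 µM, low DMSO alone.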
TAAR1 antagonist – human TAAR1 antagonism; Q96RJ0; CHO RD-HGA16 TAAR1, Fluo-8 calcium fluorescence, antagonist; inhibition, % at 3 µM; hit rate 1.5% among 360,000; AID 624466;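 active = inhibition above a per-plate cutoff, the mean inhibition of test compounds on that plate plus 3 SD, cut at about 49% in these data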
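Test system: hTAAR1-expressing CHO RD-HGA16 cells, Gα16-coupled; Probe or stimulus: EC80 β-phenethylamine stimulus; Compound dosing: single nominal final test compound concentration of 3 µM; Timing: 140 s kinetic read after compound, 140 s after agonist; Signal: Fluo-8 calcium-sensitive fluorescence; Measure: % inhibition of agonist calcium response; Controls: DMSO and EC80 PEA controls.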
LANA-H2A inh – blocks KSHV LANA binding to histone H2A/H2B; cell-free LANA-H2A/H2B peptide, fluorescence polarization; Q9QR71; inhibition, % (concentration not given with the values); AID 2629; hit rate 0.6% among 320,000; in the data active = inhibition mostly above about 10%, no sharp cut-off; inactive = mostly below about 6.7%
TAAR1 nonsel count – nonselective antagonist in TAAR1 antagonist counter-screen. inhibition, % at 3 µM. counterscreen cell line, calcium fluorescence, antagonist mode. hit rate 77% among 2,400. AID 651780. shares compounds with TAAR1 antagonist; in the data active = inhibition above about 22%;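 note: CHO-Ga16 host cells stimulated with ATP at an EC80 level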
TAAR1 antag conf – confirmation of human TAAR1 antagonists. shares compounds with TAAR1 antagonist. TAAR1-expressing cells, fluorescence antagonist read-out. inhibition, % at 3 µM. hit rate 40% among 2,400. AID 651785; in the data active = inhibition above about 49%;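 note: CHO-Ga16 host cells challenged with agonist PEA near its EC80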
Ga16 ag counter – nonselective Ga16 agonism, counter-screen | Ga16-expressing cells, calcium fluorescence, agonist counterscreen | hit rate 18% among 2,400 | shares compounds with TAAR1 antagonist | activation, % at 3 µM | AID 651953; in the data active = activation above about 12%
TAAR1 ag count – TAAR1 agonism, antagonist counter-screen; shares compounds with TAAR1 antagonist; hTAAR1 cell line, fluorescence activation, agonist mode; activation, % at 3 µM; hit rate 2% among 2,400; AID 651955; in the data active = activation above about 37%;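 note: CHO cells stably expressing TAAR1 with calcium dye readout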
Large screens that a line does not name were inactive (follow-up assays come after a bar, where shown). Compounds with a hit are over-represented: about 3.4% of the library has one in this group of screens.

O=C(c1ccc(Cl)cc1)N1CCN(S(=O)(=O)/C=C/c2ccccc2)CC1	none (no result: GPR7 antagonist, TRPML3 ag, zfTRPN1 agonist)
CC(C)(C)OC(=O)Nc1ccccc1-n1nnnc1C(C(=O)c1ccc(F)cc1)N1CCN(c2ccccn2)CC1 (centres undefined)	none (no result: GPR7 antagonist, TRPML3 ag, zfTRPN1 agonist, LANA-H2A inh)
Cc1ccccc1C(=O)Nc1c(C(=O)N(CCN(C)C)Cc2ccco2)oc2ccccc12	none (no result: TRPML3 ag, zfTRPN1 agonist)
COc1ccc(-c2cccc3[nH]c4c(c23)CCN2C(=O)[C@H]3[C@H](C)ON(C)[C@H]3C[C@@H]42)cc1	TAAR1 antagonist 49.7 (no result: GPR7 antagonist, TRPML3 ag, zfTRPN1 agonist, LANA-H2A inh) | TAAR1 nonsel count 21.8 | TAAR1 antag conf inactive | Ga16 ag counter inactive | TAAR1 ag count inactive
C[C@H]1CNC(=O)c2c(C(=O)Nc3ccc(CNC(=O)OC(C)(C)C)cc3)ncn21	TAAR1 antagonist 54.8 (no result: GPR7 antagonist, TRPML3 ag, zfTRPN1 agonist, LANA-H2A inh) | TAAR1 nonsel count 34.2 | TAAR1 antag conf inactive | Ga16 ag counter inactive | TAAR1 ag count inactive
Cc1ccc(NC(=O)c2nc[nH]c2C(=O)NCCCCCNC(=O)OC(C)(C)C)cc1	none (no result: GPR7 antagonist, TRPML3 ag, zfTRPN1 agonist)
COC(=O)[C@]12C[C@H](CC(=O)NCC34CC5CC(CC(C5)C3)C4)C(=O)N(Cc3ccc4c(c3)OCO4)C1=C[C@H](C(C)(C)C)O[C@@H]2C	none (no result: GPR7 antagonist, TRPML3 ag, zfTRPN1 agonist, LANA-H2A inh)
Cc1cc(NC(=O)CCC(=O)N(CC(=O)NC2CCCC2)c2cccc(F)c2)no1	none (no result: TRPML3 ag, zfTRPN1 agonist)
COc1nc(N/N=C/c2ccc(-c3ccccc3[N+](=O)[O-])o2)nc(N2CCOCC2)n1	TAAR1 antagonist 64 | TAAR1 nonsel count inactive | TAAR1 antag conf inactive | Ga16 ag counter 12 | TAAR1 ag count inactive
CC(C)CC(NC(=O)/C(=C/c1ccco1)NC(=O)c1ccc(Br)o1)C(=O)O (centres undefined)	none (no result: TRPML3 ag, zfTRPN1 agonist)
CCOC(=O)C1=C(COC(=O)Cc2ccc(Cl)cc2)NC(=O)NC1C (centres undefined)	TAAR1 antagonist 60 (no result: GPR7 antagonist, TRPML3 ag, zfTRPN1 agonist) | TAAR1 nonsel count 25 | TAAR1 antag conf inactive | Ga16 ag counter inactive | TAAR1 ag count inactive
Cc1c(OCC(=O)NCCN2CCOCC2)ccc2c1oc(=O)c1ccccc12	none (no result: TRPML3 ag, zfTRPN1 agonist)
O=C(Nc1ccc(NC(=O)N2CCN(c3ccccc3O)CC2)cc1)N1CCN(c2ccccc2O)CC1	none (no result: TRPML3 ag, zfTRPN1 agonist)
COc1ccc(NC(=O)Cn2nnc(-c3ccccc3NC(=O)c3cccs3)n2)cc1	none
Cc1noc(C)c1-c1ccc(C(=O)Nc2cccc(C(F)(F)F)c2)c2occc12	TAAR1 antagonist 53 (no result: GPR7 antagonist, TRPML3 ag, zfTRPN1 agonist, LANA-H2A inh) | TAAR1 nonsel count inactive | TAAR1 antag conf inactive | Ga16 ag counter inactive | TAAR1 ag count inactive
CCOC(=O)CN1CCc2c(C)nc3c(-c4ccc(OC)c(OC)c4)cnn3c21	none
Cc1ccc(C2(c3ccc(C)cc3)NC(=O)N(CC(N)=O)C2=O)cc1	none (no result: TRPML3 ag, zfTRPN1 agonist)
COC(=O)c1cc2c(c3c4cc(F)ccc4n(C(=O)c4ccccc4)c13)C(=O)N(Cc1ccco1)C2	TAAR1 antagonist 68 (no result: GPR7 antagonist, TRPML3 ag, zfTRPN1 agonist, LANA-H2A inh) | TAAR1 nonsel count 26 | TAAR1 antag conf inactive | Ga16 ag counter inactive | TAAR1 ag count inactive
COC(=O)[C@]12C[C@H](CC(=O)N3CCCCC3)C(=O)N(Cc3ccccc3)C1=C[C@H](C(C)(C)C)O[C@@H]2C	none (no result: GPR7 antagonist, TRPML3 ag, zfTRPN1 agonist, LANA-H2A inh)
Cc1[nH]c2ccccc2c1CC(=O)Nc1ccc(Oc2cccnc2)cc1	none (no result: GPR7 antagonist, TRPML3 ag, zfTRPN1 agonist, LANA-H2A inh)
COc1ccc(CNC(=O)COc2cc3c(c4oc(=O)cc(C)c24)CCC(C)(C)O3)cc1	TAAR1 antagonist 62 (no result: TRPML3 ag, zfTRPN1 agonist) | TAAR1 nonsel count 29 | TAAR1 antag conf inactive | Ga16 ag counter inactive | TAAR1 ag count inactive
COc1cccc(OC)c1OCCOc1ccc(C(=O)c2ccccc2)cc1	TAAR1 antagonist 52 | TAAR1 nonsel count 31 | TAAR1 antag conf 59 | Ga16 ag counter inactive | TAAR1 ag count inactive

Bioassay records (PubChem BioAssay)
